Bioassay records as filed in PubChem.
MC4R antagonist – MC4R antagonists of cAMP signaling, primary screen, cell-based, TR-FRET, antagonist arm of biased-ligand search. MC4R-expressing cells, MTII-stimulated cAMP, LANCE TR-FRET. 0.48% of 360,000 active. Melanocortin receptor 4 (Homo sapiens), P32245. AID 540295, 2011. inhibition, % at 6.5 µM;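 active means inhibition above its plate's cutoff, the mean of tested wells on that plate plus 3 SD, cut at about 29% in these data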;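 further: 0% = Melanotan II alone and 100% = Melanotan II plus saturating MCL0020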
Target sequence (P32245 whole entry, looked up): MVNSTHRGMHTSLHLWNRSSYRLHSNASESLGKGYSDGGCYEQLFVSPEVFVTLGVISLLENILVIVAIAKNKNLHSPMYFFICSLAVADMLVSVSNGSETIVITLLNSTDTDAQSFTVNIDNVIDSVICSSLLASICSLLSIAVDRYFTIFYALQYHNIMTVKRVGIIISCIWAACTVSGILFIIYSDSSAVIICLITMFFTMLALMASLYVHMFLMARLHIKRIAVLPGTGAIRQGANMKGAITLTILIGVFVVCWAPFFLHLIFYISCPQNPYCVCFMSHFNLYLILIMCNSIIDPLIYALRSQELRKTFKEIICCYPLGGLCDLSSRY
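System – human MC4R-expressing U2OS cells · Also added – Melanotan II · Dosing – one concentration, 6.5 µM nominal · Timing – 30-min compound, 1-h challenge, 1-h detection, room temperature · Measured by – Eu-cAMP/anti-cAMP TR-FRET, emission 671 nm · Replicates – singlicate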
TAAR1 ag – human TAAR1 agonists, primary screen, Fluo-8 calcium fluorescence, CHO RD-HGA16 cells. Trace amine-associated receptor 1 (Homo sapiens), Q96RJ0. vehicle wells 0%, saturating PEA agonist 100%. activation, % at 3 µM. 0.99% of 360,000 active. AID 624467, 2012;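 active means activation above the mean activation of all test compounds in the run plus 3 SD, cut at about 38% in these data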
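System: CHO-derived RD-HGA16 cells with stable Gα16 and human TAAR1 / Times: 17-24 h plating, Fluo-8 75 min 37 °C, 30 min RT / Technique: calcium-sensitive Fluo-8 signal, excitation 470-495, emission 515-575 nm / Measure: % activation relative to PEA EC100 response / Benchmarks: DMSO and PEA EC100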
TAAR1 antag – human TAAR1 antagonists, primary screen, Fluo-8 calcium fluorescence, CHO RD-HGA16 cells; antagonist; inhibition, % at 3 µM; 1.5% of 360,000 active; AID 624466, 2012;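 active means inhibition above a per-plate cutoff, the mean inhibition of test compounds on that plate plus 3 SD, cut at about 49% in these data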;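 further: 0% = DMSO plus EC80 beta-PEA response and 100% = DMSO alone without agonist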
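Test system – hTAAR1-expressing CHO RD-HGA16 cells, Gα16-coupled · Reagent – β-PEA at EC80 concentration, post-compound challenge · Compound dosing – 3 µM, single point · Timing – 140 s kinetic read after compound, 140 s after agonist · Detection – Fluo-8 intracellular calcium dye fluorescence, real-time kinetic reads · Control set – DMSO and EC80 PEA controls · Repeats – n of 1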
m5-HT2A agonist – mouse Htr2a agonists via beta-arrestin recruitment, primary screen, cell-based, luminescence | activation, % at 7.6 µM | CHO-K1 mHTR2A beta-arrestin complementation; percent of 30 µM serotonin response | 5-hydroxytryptamine receptor 2A (Mus musculus), P35363 | 0.66% of 360,000 active | AID 624169, 2012;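 active means activation above a run cutoff, the mean activation of all tested compounds plus 3 SD, cut at about 14% in these data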;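 further: 0% = plate median of compound wells and 100% = 30 µM serotonin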
MC4R barr agon – MC4R agonists recruiting beta-arrestin, primary screen, cell-based, luminescence, agonist arm of biased-ligand search; activation, % at 8.9 µM; U2OS MC4R beta-arrestin complementation; percent of melanotan II response, DMSO zero; 0.98% of 360,000 active; AID 540308, 2011; Melanocortin receptor 4 (Homo sapiens), P32245;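 active means activation above a per-plate cutoff, the mean activation of sample wells on that plate plus 3 SD, cut at about 8% in these data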
B2AR ag – beta2AR agonists driving receptor internalization, primary screen, cell-based, FAP fluorogen, flow cytometry; Beta-2 adrenergic receptor (Homo sapiens), P07550; AID 504454, 2011; Am2.2-beta2AR cells; response, % (no concentration beside the values); 0.43% of 340,000 active;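 active means response above a set limit, near 3 SD of response in nonfluorescent compounds, cut at about 42% in these data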
MC4R barr ag – MC4R beta-arrestin agonists, retest, confirmation, cell-based, luminescence, U2OS. activation, % at 8.9 µM. 31% of 2,400 active. U2OS MC4R beta-arrestin recruitment; scaled DMSO 0%, Melanotan II 100%. AID 602192, 2012. shares compounds with MC4R barr agon;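 active means mean activation across replicates above the hit cutoff set in the earlier primary screen, cut at about 8% in these data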
MOR DOR agonist – agonists of MOR-DOR heterodimerization, counter-screen for MC4R biased agonist project, cell-based, luminescence; shares compounds with MC4R barr agon; U2OS PathHunter beta-arrestin, beta-gal luminescence; percent of deltorphin B response, DMSO zero; activation, % at 9.2 µM; 5.8% of 2,400 active; AID 602194, 2012;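 active means mean activation across replicates exceeds the hit threshold derived in the earlier primary screen, cut at about 18% in these data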;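 further: 100% = deltorphin B at 0.9 µM final and 0% = DMSO alone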
* = called active by the depositor. Rows were chosen to be rich in hits. Some 4.3% of all compounds tested hit in one or more screens of this group.

For CC(C)(C)C1CCc2onc(C(=O)Nc3ccc4c(c3)OCO4)c2C1 (centres undefined) the results were MC4R antagonist -2.6, TAAR1 ag 0.9, TAAR1 antag -18.4, m5-HT2A agonist 1.4, MC4R barr agon 11.6*, B2AR ag -4.7, MC4R barr ag 5.1 and MOR DOR agonist 4.9.
`CCC(=O)c1ccc(OCc2ccc(C(=O)c3ccccc3)cc2)cc1` gave MC4R antagonist 10.3, TAAR1 ag 2.7, TAAR1 antag 45.2, m5-HT2A agonist -1.9, MC4R barr agon -0.5 and B2AR ag -2.1.
`CC(C)CC1C(=O)N(Cc2cn(CCC3OCCO3)nn2)CCS(=O)(=O)N1Cc1ccc(-c2cccc(CO)c2)cc1` (centres undefined) gave MC4R antagonist 11.7, TAAR1 ag 11.9, TAAR1 antag 34.8, m5-HT2A agonist -3.8 and MC4R barr agon 0.2.
Screening CCCCOc1ccc(C(=O)N/C(=C\c2cccc([N+](=O)[O-])c2)C(=O)OCc2ccco2)cc1 returned MC4R antagonist 9.8, TAAR1 ag 3.2, TAAR1 antag 15.1, m5-HT2A agonist -1.0, MC4R barr agon 19.6*, B2AR ag -0.3, MC4R barr ag -0.6 and MOR DOR agonist 2.0.
C=CCNC(=O)c1cccc2c1C(=O)c1ccc(N3CCOCC3)cc1S2(=O)=O was read as MC4R antagonist 1.2, TAAR1 ag 10.8, TAAR1 antag -2.6, m5-HT2A agonist -3.7, MC4R barr agon -0.7 and B2AR ag -1.5.
Screening Nc1nccc(SCc2ccccc2)n1 returned MC4R antagonist -5.6, TAAR1 ag 1.3, TAAR1 antag -19.6, m5-HT2A agonist -6.9, MC4R barr agon -1.1 and B2AR ag 6.6.
Cc1nn(C)c(C(=O)Nc2ccc(Br)cc2F)c1Br was read as MC4R antagonist 7.5, m5-HT2A agonist 3.0, MC4R barr agon 13.3*, B2AR ag -0.3, MC4R barr ag -0.5 and MOR DOR agonist 4.5.
For CCOC(=O)C1(Cc2ccccc2C)CCCN(C(=O)c2ccoc2)C1 (centres undefined) the results were MC4R antagonist -7.4, TAAR1 ag -0.8, TAAR1 antag -2.5, m5-HT2A agonist 5.8, MC4R barr agon 1.3 and B2AR ag 6.9.
Screening CSc1ncc(C(=O)Nc2ccc(C(C)=O)cc2)c(-c2ccccc2)n1 returned MC4R antagonist 1.0, TAAR1 ag -0.2, TAAR1 antag -2.2, m5-HT2A agonist 6.0, MC4R barr agon -0.7 and B2AR ag 8.1.
`COc1cccc(-c2ccc(C#N)c(SCC(=O)NCc3ccco3)n2)c1` gave MC4R antagonist 2.0, TAAR1 ag 0.1, TAAR1 antag 10.8, m5-HT2A agonist -0.1, MC4R barr agon 18.8*, B2AR ag 9.0, MC4R barr ag -2.5 and MOR DOR agonist 16.7.
N#C/C(=C\Nc1ccc2cn[nH]c2c1)c1nc(-c2ccc(Cl)cc2)cs1 was read as MC4R antagonist 16.8, TAAR1 ag 1.1, TAAR1 antag -8.3, m5-HT2A agonist -3.9, MC4R barr agon -1.8 and B2AR ag -13.6.
`CCc1ccccc1Oc1nc(NCc2ccccc2)nc2ccsc12` gave MC4R antagonist 6.2, TAAR1 ag 4.3, TAAR1 antag 2.1, m5-HT2A agonist -1.4 and MC4R barr agon -1.7.
